Results published in ChEMBL document CHEMBL5058577, “EUbOPEN Chemogenomics Library 2 (Multiplex)” (2022).

System: HEK-293T
Test: Multiplex assay against HEK293T
Type: toxicity, cell-based
Settings: human
Outline: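 On a CQ1 microscope at 37°C and 5% CO2, live cells were imaged after compound addition. They had been stained at seeding with Hoechst33342, BioTracker Green Microtubule Cytoskeleton Dye, MitoTracker Red and Annexin V Alexa Fluor 680. CellPathfinder machine-learning gating assigned cells to Hoechst high-intensity objects or normal cells, normal cells to healthy, pyknosed or fragmented nuclei, and pyknosed cells to mitotic or apoptotic. Tubulin, mitochondrial-mass and membrane-permeability phenotypes are per cents of healthy-nucleus cells.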

[1] = 12 h, 1 µM, compound concentration 1 uM, replicate 1
[2] = 12 h, 1 µM, compound concentration 1 uM, replicate 2
[3] = 12 h, 10 µM, compound concentration 10 uM, replicate 1
[4] = 12 h, 10 µM, compound concentration 10 uM, replicate 2
[5] = 24 h, 1 µM, compound concentration 1 uM, replicate 1
[6] = 24 h, 1 µM, compound concentration 1 uM, replicate 2
[7] = 24 h, 10 µM, compound concentration 10 uM, replicate 1
[8] = 24 h, 10 µM, compound concentration 10 uM, replicate 2
[9] = 48 h, 1 µM, compound concentration 1 uM, replicate 1
[10] = 48 h, 1 µM, compound concentration 1 uM, replicate 2
[11] = 48 h, 10 µM, compound concentration 10 uM, replicate 1
[12] = 48 h, 10 µM, compound concentration 10 uM, replicate 2

Q: How did the “Population Apoptotic (%)” value [1] turn out when `C[C@H](N)COC(=O)[C@@H](CCCCN)NC(=O)Cc1c(-c2ccc3ccccc3c2)[nH]c2c1ccc1ccccc12` was run?
A: 22%

Q: What about the “Population Fragmented Nuclei (%)” value [1] of the same compound?
A: 6%

Q: What about the “Population Healthy Nuclei (%)” value [1] of the same compound?
A: 82%

Q: What about the “Population Hoechst High Intensity Objects (%)” value [1] of the same compound?
A: 8%

Q: And the “Population Membrane Permeable-Phenotype (%)” value [1]?
A: 0%

Q: What about the “Population Mitochondria Different-Phenotype (%)” value [1] of the same compound?
A: 37%

Q: What about the “Population Mitotic Cells (%)” value [1] of the same compound?
A: 77%

Q: What about the “Population Normal (%)” value [1] of the same compound?
A: 91%

Q: What about the “Population Pyknosed Nuclei (%)” value [1] of the same compound?
A: 10%

Q: What about the “Population Tubulin-Different-Phenotype (%)” value [1] of the same compound?
A: 27%

Q: And the “Total Cell Count” value [1]?
A: 458

Q: What about the “Population Apoptotic (%)” value [2] of the same compound?
A: 51%

Q: What about the “Population Fragmented Nuclei (%)” value [2] of the same compound?
A: 8%

Q: What about the “Population Healthy Nuclei (%)” value [2] of the same compound?
A: 74%

Q: And the “Population Mitochondria Different-Phenotype (%)” value [2]?
A: 65%

Q: What about the “Population Mitotic Cells (%)” value [2] of the same compound?
A: 48%

Q: What about the “Population Pyknosed Nuclei (%)” value [2] of the same compound?
A: 16%

Q: What about the “Population Tubulin-Different-Phenotype (%)” value [2] of the same compound?
A: 30%

Q: And the “Total Cell Count” value [2]?
A: 291

Q: And the “Population Apoptotic (%)” value [3]?
A: 41%

Q: And the “Population Fragmented Nuclei (%)” value [3]?
A: 7%

Q: What about the “Population Healthy Nuclei (%)” value [3] of the same compound?
A: 78%

Q: What about the “Population Hoechst High Intensity Objects (%)” value [3] of the same compound?
A: 11%

Q: What about the “Population Membrane Permeable-Phenotype (%)” value [3] of the same compound?
A: 0%

Q: What about the “Population Mitochondria Different-Phenotype (%)” value [3] of the same compound?
A: 60%

Q: What about the “Population Mitotic Cells (%)” value [3] of the same compound?
A: 58%

Q: What about the “Population Normal (%)” value [3] of the same compound?
A: 88%

Q: What about the “Population Pyknosed Nuclei (%)” value [3] of the same compound?
A: 14%

Q: And the “Population Tubulin-Different-Phenotype (%)” value [3]?
A: 54%

Q: What about the “Total Cell Count” value [3] of the same compound?
A: 435

Q: What about the “Population Apoptotic (%)” value [4] of the same compound?
A: 61%

Q: And the “Population Fragmented Nuclei (%)” value [4]?
A: 5%

Q: What about the “Population Hoechst High Intensity Objects (%)” value [4] of the same compound?
A: 7%

Q: What about the “Population Mitochondria Different-Phenotype (%)” value [4] of the same compound?
A: 72%

Q: And the “Population Mitotic Cells (%)” value [4]?
A: 38%

Q: What about the “Population Normal (%)” value [4] of the same compound?
A: 93%

Q: What about the “Population Pyknosed Nuclei (%)” value [4] of the same compound?
A: 16%

Q: And the “Population Tubulin-Different-Phenotype (%)” value [4]?
A: 50%

Q: And the “Total Cell Count” value [4]?
A: 343

Q: And the “Population Apoptotic (%)” value [5]?
A: 25%

Q: And the “Population Fragmented Nuclei (%)” value [5]?
A: 9%

Q: What about the “Population Healthy Nuclei (%)” value [5] of the same compound?
A: 77%

Q: What about the “Population Hoechst High Intensity Objects (%)” value [5] of the same compound?
A: 4%

Q: And the “Population Membrane Permeable-Phenotype (%)” value [5]?
A: 0%

Q: And the “Population Mitochondria Different-Phenotype (%)” value [5]?
A: 24%

Q: What about the “Population Mitotic Cells (%)” value [5] of the same compound?
A: 75%

Q: What about the “Population Normal (%)” value [5] of the same compound?
A: 95%

Q: And the “Population Pyknosed Nuclei (%)” value [5]?
A: 12%

Q: What about the “Population Tubulin-Different-Phenotype (%)” value [5] of the same compound?
A: 19%

Q: What about the “Total Cell Count” value [5] of the same compound?
A: 638

Q: What about the “Population Apoptotic (%)” value [6] of the same compound?
A: 54%

Q: What about the “Population Fragmented Nuclei (%)” value [6] of the same compound?
A: 7%

Q: What about the “Population Healthy Nuclei (%)” value [6] of the same compound?
A: 80%

Q: And the “Population Hoechst High Intensity Objects (%)” value [6]?
A: 7%

Q: What about the “Population Membrane Permeable-Phenotype (%)” value [6] of the same compound?
A: 1%

Q: And the “Population Mitochondria Different-Phenotype (%)” value [6]?
A: 47%

Q: And the “Population Mitotic Cells (%)” value [6]?
A: 45%

Q: And the “Population Normal (%)” value [6]?
A: 92%

Q: What about the “Population Tubulin-Different-Phenotype (%)” value [6] of the same compound?
A: 25%

Q: What about the “Total Cell Count” value [6] of the same compound?
A: 352

Q: And the “Population Apoptotic (%)” value [7]?
A: 41%

Q: What about the “Population Fragmented Nuclei (%)” value [7] of the same compound?
A: 6%

Q: What about the “Population Healthy Nuclei (%)” value [7] of the same compound?
A: 78%

Q: What about the “Population Hoechst High Intensity Objects (%)” value [7] of the same compound?
A: 6%

Q: And the “Population Membrane Permeable-Phenotype (%)” value [7]?
A: 0%

Q: And the “Population Mitochondria Different-Phenotype (%)” value [7]?
A: 57%

Q: What about the “Population Mitotic Cells (%)” value [7] of the same compound?
A: 58%

Q: What about the “Population Normal (%)” value [7] of the same compound?
A: 93%

Q: And the “Population Pyknosed Nuclei (%)” value [7]?
A: 14%

Q: And the “Population Tubulin-Different-Phenotype (%)” value [7]?
A: 45%

Q: What about the “Total Cell Count” value [7] of the same compound?
A: 539

Q: What about the “Population Apoptotic (%)” value [8] of the same compound?
A: 48%

Q: And the “Population Fragmented Nuclei (%)” value [8]?
A: 9%

Q: And the “Population Healthy Nuclei (%)” value [8]?
A: 80%

Q: What about the “Population Hoechst High Intensity Objects (%)” value [8] of the same compound?
A: 7%

Q: And the “Population Mitochondria Different-Phenotype (%)” value [8]?
A: 54%

Q: And the “Population Mitotic Cells (%)” value [8]?
A: 51%

Q: And the “Population Normal (%)” value [8]?
A: 92%

Q: And the “Population Pyknosed Nuclei (%)” value [8]?
A: 10%

Q: What about the “Population Tubulin-Different-Phenotype (%)” value [8] of the same compound?
A: 42%

Q: What about the “Total Cell Count” value [8] of the same compound?
A: 439

Q: And the “Population Apoptotic (%)” value [9]?
A: 15%

Q: What about the “Population Fragmented Nuclei (%)” value [9] of the same compound?
A: 13%

Q: And the “Population Healthy Nuclei (%)” value [9]?
A: 78%

Q: What about the “Population Hoechst High Intensity Objects (%)” value [9] of the same compound?
A: 4%

Q: What about the “Population Membrane Permeable-Phenotype (%)” value [9] of the same compound?
A: 2%

Q: What about the “Population Mitochondria Different-Phenotype (%)” value [9] of the same compound?
A: 16%

Q: What about the “Population Mitotic Cells (%)” value [9] of the same compound?
A: 84%

Q: What about the “Population Normal (%)” value [9] of the same compound?
A: 95%

Q: What about the “Population Pyknosed Nuclei (%)” value [9] of the same compound?
A: 7%

Q: And the “Population Tubulin-Different-Phenotype (%)” value [9]?
A: 13%

Q: And the “Total Cell Count” value [9]?
A: 963

Q: And the “Population Apoptotic (%)” value [10]?
A: 37%

Q: And the “Population Fragmented Nuclei (%)” value [10]?
A: 11%

Q: And the “Population Healthy Nuclei (%)” value [10]?
A: 79%

Q: What about the “Population Membrane Permeable-Phenotype (%)” value [10] of the same compound?
A: 0%

Q: And the “Population Mitochondria Different-Phenotype (%)” value [10]?
A: 29%

Q: And the “Population Mitotic Cells (%)” value [10]?
A: 62%

Q: What about the “Population Pyknosed Nuclei (%)” value [10] of the same compound?
A: 9%

Q: And the “Population Tubulin-Different-Phenotype (%)” value [10]?
A: 17%

Q: What about the “Total Cell Count” value [10] of the same compound?
A: 540

Q: And the “Population Apoptotic (%)” value [11]?
A: 27%

Q: What about the “Population Fragmented Nuclei (%)” value [11] of the same compound?
A: 13%

Q: And the “Population Healthy Nuclei (%)” value [11]?
A: 78%

Q: And the “Population Hoechst High Intensity Objects (%)” value [11]?
A: 6%

Q: And the “Population Membrane Permeable-Phenotype (%)” value [11]?
A: 0%

Q: What about the “Population Mitochondria Different-Phenotype (%)” value [11] of the same compound?
A: 44%

Q: What about the “Population Mitotic Cells (%)” value [11] of the same compound?
A: 72%

Q: What about the “Population Normal (%)” value [11] of the same compound?
A: 93%

Q: And the “Population Pyknosed Nuclei (%)” value [11]?
A: 7%

Q: And the “Population Tubulin-Different-Phenotype (%)” value [11]?
A: 33%

Q: And the “Total Cell Count” value [11]?
A: 781

Q: And the “Population Apoptotic (%)” value [12]?
A: 32%

Q: What about the “Population Fragmented Nuclei (%)” value [12] of the same compound?
A: 14%

Q: What about the “Population Healthy Nuclei (%)” value [12] of the same compound?
A: 79%

Q: What about the “Population Hoechst High Intensity Objects (%)” value [12] of the same compound?
A: 4%

Q: And the “Population Mitochondria Different-Phenotype (%)” value [12]?
A: 43%

Q: And the “Population Mitotic Cells (%)” value [12]?
A: 67%

Q: And the “Population Normal (%)” value [12]?
A: 95%

Q: And the “Population Pyknosed Nuclei (%)” value [12]?
A: 6%

Q: What about the “Population Tubulin-Different-Phenotype (%)” value [12] of the same compound?
A: 35%

Q: What about the “Total Cell Count” value [12] of the same compound?
A: 681
